Measured values from different studies.
Lines come from different studies, so protocols differ.
TEK: Angiopoietin-1 receptor (TEK, Homo sapiens, UniProt Q02763)
TEK R849W: Angiopoietin-1 receptor (TEK, Homo sapiens, UniProt Q02763, R849W)
TEK Y897S: Angiopoietin-1 receptor (TEK, Homo sapiens, UniProt Q02763, Y897S)

CNCc1ccccc1-c1csc([C@@H](C)Nc2nc(C)nc3cc(OC)c(OC)cc23)c1
remaining binding (TEK; cell-free assay, competition with immobilised ligand; 1 µM): 87%

CC(C)(C)c1nc(-c2cccc(NS(=O)(=O)c3c(F)cccc3F)c2F)c(-c2ccnc(N)n2)s1
remaining activity (TEK; enzyme activity, inhibitor, radiometric; 1 µM): 58%

Nc1ncnc2occ(-c3ccc(NC(=O)Nc4cc(C(F)(F)F)ccc4F)cc3)c12
remaining signal (TEK; cell-free assay; 20 µM): 0%

Cc1ccc(C(=O)Nc2ccc(CN3CCN(C)CC3)c(C(F)(F)F)c2)cc1C#Cc1cnc2cccnn12
remaining signal (TEK; cell-free assay; 23.5 nM): 5.2%

CN(C)c1ncnc(-c2ccc3nc(Nc4cc(CN5CCN(C(=O)CC(F)(F)F)CC5)ccn4)[nH]c3c2)c1Cl
remaining binding (TEK; cell-free assay, competition with immobilised ligand; 1 µM): 87%

CC(C)(O)[C@H]1CC[C@H](Nc2ccc3ncc(-c4cccc(C(F)(F)F)c4)n3n2)CC1
remaining activity (TEK; enzyme activity, inhibitor; 1 µM): 89%

CCCOc1ccc(OC)c(F)c1C(=O)c1ccc(C(=O)N[C@@H]2CNC[C@H]2NC(=O)c2ccc3[nH]ncc3c2)cc1
remaining activity (TEK; enzyme activity, inhibitor; 10 µM): 49%

Cc1ccc(Nc2nccc(N(C)c3ccc4c(C)n(C)nc4c3)n2)cc1S(N)(=O)=O
remaining signal (TEK; cell-free assay; 0.5 µM): 69.3%

O=C(Nc1cnc(Oc2ccc(F)cc2)nc1)N1CCc2ncccc2[C@@H]1c1ccc(F)cc1
remaining binding (TEK; cell-free assay, competition with immobilised ligand; 1 µM): 93%

Cc1cc(NC(=O)c2cccc3cc(-c4cccc5[nH]nc(N)c45)ccc23)ccc1F
activity vs control (TEK R849W; enzyme activity, inhibitor; 0.1 µM): 93%

COc1cc2nccc(Oc3ccc(NC(=O)c4c5n(n(-c6ccc(F)cc6)c4=O)CCCC5)cc3)c2cc1OC
inhibition (TEK; enzyme activity, inhibitor; 0.1 µM): 26%

CCCOc1ccc([C@H]2[C@H](C(=O)O)[C@@H](c3ccc4c(c3)OCO4)CN2CC(=O)Nc2c(CC)cccc2CC)cc1
remaining binding (TEK; cell-free assay, competition with immobilised ligand; 1 µM): 100%

Cc1ccc(NC(=O)c2ccc(C)c(C(F)(F)F)c2)cc1C#Cc1nn(C2CCC(O)CC2)c2ncnc(N)c12 (stereo not drawn)
remaining signal (TEK R849W; cell-free assay; 10 µM): 0%

CCN(CC)CCNC(=O)c1c(C)[nH]c(/C=C2\C(=O)Nc3ccc(F)cc32)c1C
inhibition (TEK; enzyme activity, inhibitor; 10 µM): 74%

Cn1cc(Cl)c2c(Oc3c(F)cc(Nc4cc(Cl)nc(N)n4)cc3F)ccnc21
remaining binding (TEK; cell-free assay, competition with immobilised ligand; 0.1 µM): 100%

CNC(=O)c1cc2c(Oc3ccc(NC(=O)C4(C(=O)Nc5ccc(F)cc5)CC4)cc3)ccnc2cc1OC
inhibition (TEK Y897S; enzyme activity, inhibitor, radiometric; 1 µM): 96%

O=C1NC(=O)c2cc(Nc3ccc(F)cc3)c(Nc3ccc(F)cc3)cc21
remaining signal (TEK; cell-free assay; 0.5 µM): 97.6%

CNCc1ccc(-c2cc(-c3nc(-c4ccc(S(=O)(=O)C(C)C)cc4)cnc3N)on2)cc1
inhibition (TEK; enzyme activity, inhibitor; 2 µM): 44%

O=C(Nc1cnn(-c2csc(C(=O)NC3COC3)c2)c1)Nc1ccccc1Cl
remaining activity (TEK; enzyme activity, inhibitor; 5 µM): 100%

CC(C)CC(=O)N1CCc2nc(-c3ccc(Br)cc3)nc(N(C)Cc3ccccc3)c2C1
remaining binding (TEK; cell-free assay, competition with immobilised ligand; 0.1 µM): 100%

Cc1cnc(NC2CCOCC2)nc1-n1cnc(C(=O)NC(CN)c2cc(F)cc(Cl)c2)c1 (stereo not drawn)
remaining activity (TEK Y897S; enzyme activity, inhibitor, radiometric; 1 µM): 105%

CNC(=O)c1cc(Oc2ccc(NC(=O)Nc3ccc(Cl)c(C(F)(F)F)c3)cc2)ccn1
remaining signal (TEK; cell-free assay; 0.5 µM): 104%

COc1cc2ncnc(Nc3ccc(Oc4ccccc4)cc3C)c2cc1OC
inhibition (TEK; enzyme activity, inhibitor; 1 µM): 13%

CC(=O)N1CCC(c2ccc(C(=O)NC3=NCCN3)cc2C(F)(F)F)CC1
remaining binding (TEK; cell-free assay, competition with immobilised ligand; 1 µM): 100%

COc1cc(Nc2cnc(C#N)c(O[C@H](C)CN(C)C)n2)ncc1-c1cnn(C)c1
remaining activity (TEK; enzyme activity, inhibitor, radiometric; 1 µM): 102%

Cc1[nH]c(/C=C2\C(=O)Nc3ccc(F)cc32)c(C)c1C(=O)N[C@H]1CCN(C(=O)N(C)C)C1
remaining activity (TEK; enzyme activity, inhibitor; 1 µM): 87%

CCOC(=O)c1cc2cc(-c3cc(C(=O)NCc4ccc(C(=O)O)cc4)nn3C)ccc2[nH]1
remaining binding (TEK; cell-free assay, competition with immobilised ligand; 0.1 µM): 83%

O=C(CSc1nc2nccnc2c(=O)n1CCc1ccccc1)Nc1nccs1
inhibition (TEK; enzyme activity, inhibitor; 10 µM): 6%

CCN(CC)c1ccc(C2=NNC(=O)CC2C)cc1[N+](=O)[O-] (stereo not drawn)
remaining activity (TEK; enzyme activity, inhibitor; 10 µM): 24%

Cc1sc(C(=O)NC2COC2)cc1-n1cc(NC(=O)Nc2c(F)cccc2Cl)cn1
remaining activity (TEK; enzyme activity, inhibitor; 10 µM): 86.6%
